Published values pooled from the literature.
Protocols differ between the studies behind these lines.
Glucagon receptor: Glucagon receptor (Mus musculus, UniProt Q61606)
MTNR1A: Melatonin receptor type 1A (MTNR1A, Homo sapiens, UniProt P48039)

SMILES	target	assay	EC50
CC[C@H](C)[C@H](NC(=O)[C@H](CO)NC(=O)[C@H](Cc1ccc(O)cc1)NC(=O)[C@H](CC(=O)O)NC(=O)[C@H](CO)NC(=O)[C@@H](NC(=O)[C@H](Cc1ccccc1)NC(=O)[C@@H](NC(=O)CNC(=O)[C@H](CCC(=O)O)NC(=O)[C@H](C)NC(=O)[C@@H](N)Cc1ccc(O)cc1)[C@@H](C)O)[C@@H](C)CC)C(=O)N[C@@H](C)C(=O)N[C@@H](CCSC)C(=O)N[C@@H](CC(=O)O)C(=O)N[C@@H](CCCCN)C(=O)N[C@H](C(=O)N[C@@H](CCCNC(=N)N)C(=O)N[C@@H](CCC(N)=O)C(=O)N[C@@H](CCC(N)=O)C(=O)N[C@@H](CC(=O)O)C(=O)N[C@@H](Cc1ccccc1)C(=O)N[C@H](C(=O)N[C@@H](CC(N)=O)C(=O)N[C@@H](Cc1c[nH]c2ccccc12)C(=O)N[C@@H](CC(C)C)C(=O)N[C@@H](CC(C)C)C(=O)N[C@@H](C)C(=O)N[C@@H](CCC(N)=O)C(=O)N[C@@H](CCCNC(=N)N)C(=O)NCC(=O)N[C@@H](CCCCN)C(=O)N[C@@H](CCCCN)C(=O)N[C@@H](CO)C(=O)N[C@@H](CC(=O)O)C(=O)N[C@@H](Cc1c[nH]c2ccccc12)C(=O)N[C@@H](CCCCN)C(=O)N[C@@H](Cc1c[nH]cn1)C(=O)N[C@@H](CC(N)=O)C(=O)N[C@H](C(=O)N[C@H](C(=O)N[C@@H](CCC(N)=O)C(=O)O)[C@@H](C)O)[C@@H](C)CC)C(C)C)[C@@H](C)CC	Glucagon receptor	reporter gene, agonist, luciferase	> 1000 nM
Clc1sccc1CNc1cccc(-c2nnc[nH]2)c1	MTNR1A	cAMP, agonist, luciferase	9300 nM
Cc1cccnc1C(=O)Nc1ccc(N2C(=O)c3cccc(Cl)c3C2=O)c(Cl)c1	Metabotropic glutamate receptor 1 (Grm1, Rattus norvegicus, UniProt P23385)	calcium signal, positive allosteric modulator	367 nM
C#CCOCCOCCOCCOc1ccc2c3c1C1CCCC1N3CCNC2 (racemic)	5-hydroxytryptamine receptor 2C (HTR2C, Homo sapiens, UniProt P28335)	calcium signal, agonist, fluorescence	647 nM
CC[C@H](C)[C@H](NC(=O)[C@H](Cc1ccccc1)NC(=O)[C@H](CCC(=O)O)NC(=O)[C@H](CCCCN)NC(=O)[C@H](C)NC(=O)[C@H](C)NC(=O)[C@H](CCC(N)=O)NC(=O)CNC(=O)[C@H](CCC(=O)O)NC(=O)[C@H](CC(C)C)NC(=O)[C@H](Cc1ccc(O)cc1)NC(=O)[C@H](CO)NC(=O)[C@H](CO)NC(=O)[C@@H](NC(=O)[C@H](CC(=O)O)NC(=O)[C@H](CO)NC(=O)[C@@H](NC(=O)[C@H](Cc1ccccc1)NC(=O)[C@@H](NC(=O)CNC(=O)[C@H](CCC(=O)O)NC(=O)[C@H](C)NC(=O)[C@@H](N)Cc1c[nH]cn1)[C@@H](C)O)[C@@H](C)O)C(C)C)C(=O)N[C@@H](C)C(=O)N[C@@H](Cc1c[nH]c2ccccc12)C(=O)N[C@@H](CC(C)C)C(=O)N[C@H](C(=O)N[C@@H](CCCCN)C(=O)NCC(=O)N[C@@H](CCCN=C(N)N)C(=O)NCC(=O)O)C(C)C	Glucagon receptor	reporter gene, agonist, luciferase	> 1000 nM
COc1cccc(CN2CCOc3ccc(OC)cc32)c1	MTNR1A	cAMP, agonist, luciferase	6.11 nM
COCC(CNC(C)=O)c1cccc2ccc(OC)cc12 (stereo not drawn)	MTNR1A	cAMP, agonist, TR-FRET	21.4 nM
COc1ccc(CSc2nnc(C3CC3)[nH]2)cc1	MTNR1A	cAMP, agonist, luciferase	2.96 nM
COc1ccc2[nH]cc(CCNC(C)=O)c2c1I	MTNR1A	cAMP, agonist, TR-FRET	229 nM
